# TAAR1 antag – human TAAR1 antagonism; CHO RD-HGA16 TAAR1, Fluo-8 calcium fluorescence, antagonist; hit rate 1.5% among 360,000; inhibition, % at 3 µM; Q96RJ0;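 active = inhibition above a per-plate cutoff, the mean inhibition of test compounds on that plate plus 3 SD, cut at about 49% in these data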;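 also: 0% = DMSO plus EC80 beta-PEA response and 100% = DMSO alone without agonist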
#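 System: RD-HGA16 CHO cells with stable hTAAR1 and Gα16 | Probe or stimulus: EC80 β-phenethylamine stimulus | Dosing: 3 µM, single point | Times: Dye loading 75 min at 37 °C, then 30 min room temperature | Measured by: Fluo-8 calcium-sensitive fluorescence | Read-out basis: % inhibition of agonist calcium response | Replicates: n of 1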
# V1aR counter – V1a receptor agonism, counter-screen for OXTR agonists; CHO-V1R cells, Fluo-8 calcium fluorescence, agonist mode; 0% DMSO, 100% 3 nM vasopressin; activation, % at 3 µM; hit rate 0.25% among 320,000; AID 2797;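 active = activation above the mean activation of all tested compounds plus 3 SD, per screening run, cut at about 20% in these data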;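 also: signal is peak over basal fluorescence ratio across a 100 second FLIPR read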
# Target sequence (P37288 whole entry, looked up): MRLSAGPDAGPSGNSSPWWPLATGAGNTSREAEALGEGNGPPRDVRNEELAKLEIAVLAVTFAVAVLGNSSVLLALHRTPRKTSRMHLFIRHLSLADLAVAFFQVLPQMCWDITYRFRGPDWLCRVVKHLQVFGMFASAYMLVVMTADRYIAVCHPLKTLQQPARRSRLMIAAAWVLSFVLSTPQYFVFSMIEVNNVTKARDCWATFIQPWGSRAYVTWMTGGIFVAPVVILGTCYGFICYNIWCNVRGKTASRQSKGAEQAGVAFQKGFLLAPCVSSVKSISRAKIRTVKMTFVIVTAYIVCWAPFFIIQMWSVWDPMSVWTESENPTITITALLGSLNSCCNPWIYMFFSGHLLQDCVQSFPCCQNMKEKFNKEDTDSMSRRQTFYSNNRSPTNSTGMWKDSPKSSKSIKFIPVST
# OXTR agonist – human OXTR agonism. P30559. CHO-OTR cells, Fluo-8 calcium fluorescence; normalized: DMSO 0%, oxytocin 100%. hit rate 0.32% among 320,000. AID 2435. activation, % at 3 µM;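 active = activation above the mean of all tested compounds plus 3 SD, cutoff set per screening run, cut at about 20% in these data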;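 also: peak over basal fluorescence ratio from a 100 s FLIPR kinetic read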
# TAAR1 agonist – human TAAR1 agonism; hit rate 0.99% among 360,000; Q96RJ0; AID 624467; activation, % at 3 µM; CHO RD-HGA16 TAAR1, Fluo-8 calcium fluorescence; vehicle wells 0%, saturating PEA agonist 100%;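 active = activation above the mean activation of all test compounds in the run plus 3 SD, cut at about 38% in these data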
#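 test system = CHO RD-HGA16 cells carrying human TAAR1 plus Gα16 | schedule = 17-24 h seeding, 75 min 37 °C dye, 30 min RT | compound dosing = 3 µM single concentration | control set = DMSO and PEA EC100 | replicates = n 1 | signal = Fluo-8 fluorescence, 5 s baseline then 140 s kinetic read | measure = percent activation vs PEA EC100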
# OXTR potentiator – potentiators of human oxytocin receptor; hit rate 0.061% among 320,000; activation, % at 3 µM; CHO-OTR cells, Fluo-8 calcium fluorescence, potentiator mode; 0% = oxytocin EC15, 100% = EC100;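 active = activation above that plate's cutoff, the mean activation of tested compounds plus 3 SD, cut at about 6.6% in these data, passing the limit was not always enough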;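 also: 100% uses oxytocin at 75 nM as the full agonist control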
#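 Material: CHO-OTR cells, human receptor; compound dosing: single dose, 3.0 µM nominal final compound concentration; schedule: 6 min compound pre-incubation at room temperature, 100 s kinetic read; measured by: kinetic Fluo-8 calcium fluorescence; read-out basis: % activation vs EC15 and EC100 oxytocin; controls: EC15 oxytocin alone as 0%, 75 nM oxytocin as 100%; replicates: singlicate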
# Active calls of the source: *; . = no result shown. Only some compounds are listed: those with a hit (about 2.3% of all), similar ones and a draw of the others.
SMILES,TAAR1 antag,V1aR counter,OXTR agonist,TAAR1 agonist,OXTR potentiator
CN(C)Cc1c(C(C)(C)O)[nH]c2cc(F)ccc12,1,.,.,0,.
CC(C)OC(=O)c1c2c(n3ccccc13)C(=O)c1ccccc1C2=O,45,31*,25*,40*,-17
O=C(NNC(=S)NC(=O)c1ccccc1)c1cccnc1,-17,0,-1,2,-2
COC(=O)C1=C[C@@H](C(=O)OC)C2C3=C(C(=O)C24CCCCC4)[C@H](C)n2c(=O)n(-c4ccccc4)c(=O)n2[C@@H]3C1 (stereo partly drawn),52*,0,0,12,3
Cn1c(N)c(C(=O)COC(=O)Cc2ccc(Br)cc2)c(=O)n(C)c1=O,-12,0,1,7,-1
C=CC[C@@H](CC(=O)N(CCO)Cc1ccccc1)C(=O)N[C@H](COC(=O)[C@@H](CC=C)CC(=O)OC(C)(C)C)Cc1c[nH]c2ccccc12,60*,1,-2,12,-8
CC(C)(C)C(=O)Nc1scc(-c2ccc(-c3ccccc3)cc2)c1C(=O)O,-2,39*,26*,4,-23
CCOC(=O)C1=C(O)c2ccccc2C(=O)/C1=C\c1ccc(CC)cc1,.,1,3,.,3
COc1ccc2c(C#CCCO)c(-c3ccc(S(C)(=O)=O)cc3)sc2c1,62*,7,11,20,-12
C=CCN(c1ccccc1)S(=O)(=O)c1ccc(Cl)c(C(=O)OCC(=O)c2[nH]c(C)c(C(C)=O)c2C)c1,50*,1,-1,5,-8
Cc1ccc2c(c1)C(=O)C(=O)N2Cc1ccc(C(F)(F)F)cc1,55*,1,0,14,-5
OCCCc1nc2n(n1)C(c1cccs1)C=C(c1ccc(Br)cc1)N2 (stereo not drawn),.,109*,160*,.,-11
CCCN(CCC)Cc1cc(=O)oc2cc(C)c(Cl)cc12,-18,.,.,1,.
COc1ccc(OC2C(=O)N(Cc3ccc(F)cc3)C2c2ccc(OC)c(OC)c2)cc1 (stereo not drawn),28,0,-1,5,-8
COc1ccc(CNC(=O)c2c(N)[nH]c(C(=O)c3ccccc3)c2-c2ccc3ccccc3c2)cc1OC,30,.,.,10,.
CCOc1ccccc1OCCC(=O)N1CCN(S(=O)(=O)c2ccccc2[N+](=O)[O-])CC1,-26,2,1,0,6
Cc1cccc(C(=O)NNC(=O)c2ccc(-c3ccccc3)cc2)c1,3,1,0,3,-3
COc1ccc(OC2C(=O)N(Cc3ccc4c(c3)OCO4)C2c2sccc2C)cc1 (stereo not drawn),50*,1,1,3,-10
CCOC(=O)c1c(C)[nH]c(C(=O)CN2C(=O)NC(C)(C)C2=O)c1C,-30,.,.,4,.
O=C(NCc1ccc(F)cc1)C(c1ccco1)N(C(=O)c1csnn1)c1ccccc1 (stereo not drawn),13,1,1,4,-10
CN1/C(=C/C2CC(=O)N(c3cccc4ccccc34)C2=O)C(C)(C)c2ccccc21 (stereo not drawn),50*,1,1,16,-10
CC(Oc1ccc(Cl)cc1Cl)c1nc(-c2ccc(NC(=O)c3ccncc3)cc2)no1 (stereo not drawn),17,6,7,24,-9
COc1ccc(-c2nn(-c3ccccc3)cc2C(=O)N2CCN(S(=O)(=O)c3ccccc3[N+](=O)[O-])CC2)cc1,20,.,.,15,.
O=C(COC(=O)COc1ccccc1)Nc1cccc([N+](=O)[O-])c1,-14,0,2,2,-11
C=CCn1cc(CN2CCC(C(=O)Nc3cccc(-c4cccc(F)c4)c3)CC2)c(C)n1,-27,5,2,9,-9
SMILES,TAAR1 antag,V1aR counter,OXTR agonist,TAAR1 agonist,OXTR potentiator
CS(=O)(=O)Nc1cccc(NC(=O)c2cccc3c(-c4cccc(C(N)=O)c4)coc23)c1,66*,.,.,8,.
COc1cc(C(=O)N/N=C(\C)c2ccc(NC(=O)Cc3ccccc3)cc2)ccc1O,-6,.,.,0,.
CCSc1nsc(NC(=O)Nc2ccccc2F)n1,23,10,6,14,-17
c1csc(-c2nc3nc4ccccc4nc3n2Cc2ccc3c(c2)OCO3)c1,42,0,-1,13,-17
COC(=O)c1cc2c(C)c(C)c3ccccn3c-2c1C(=O)OC,63*,1,-2,17,-19
COC(=O)c1cc2c(c3c4ccccc4n(S(=O)(=O)c4ccc(C)cc4)c13)C(=O)N(Cc1ccccc1)C2,-13,.,.,-1,.
CCCCCCCCN1C(=O)[C@H](CC(=O)NCCCC)C[C@@]2(C(=O)OCC)CCCC=C12,-14,.,.,-2,.
O=C(OCn1ncc(Cl)c(Cl)c1=O)c1ccc(F)cc1,.,-1,-3,.,-2
O=C(O)c1ccc(NC(=O)c2cccc(N3C(=O)C4C5CCC(C5)C4C3=O)c2)cc1 (stereo not drawn),-9,0,2,1,1
Cc1cc(C(=O)CN2C(=O)NC3(CCCc4ccccc43)C2=O)c(C)n1Cc1ccccc1 (stereo not drawn),-7,0,-1,-1,3
COc1ccc(N2CCN(C(=O)COC(=O)c3oc4ccccc4c3C)CC2)cc1,51*,9,5,26,-12
OC[C@@H]1CN(Cc2cccc3ccccc23)C[C@H](n2cnc3c(NCc4ccco4)ncnc32)O1,65*,.,.,20,.
NC(Cc1ccc(O)cc1)C(=O)NN=Cc1ccccc1Cl (stereo not drawn),-12,.,.,2,.
Cc1ccc(C(=O)Oc2cccc(NC(=O)c3cccs3)c2)cc1S(=O)(=O)N1CCOCC1,57*,0,-2,11,-19
c1ccc(CN2CCCC3CC2c2ccccc23)cc1 (stereo not drawn),-7,.,.,0,.
O=C(c1ccccc1Cl)N1CCSCCS1(=O)=O,-1,.,.,6,.
c1ccc(Nc2nc(NCC3CCCO3)c3ccccc3n2)cc1 (stereo not drawn),3,2,1,52*,-5
C=CC[C@@H](CC(=O)N(CCO)Cc1ccccc1)C(=O)N[C@@H](COC(=O)[C@@H](CC=C)CC(=O)OC(C)(C)C)Cc1c[nH]c2ccccc12,55*,0,-2,14,-8
CC(C)(CO)Cc1cc(C(C)(C)C)c(O)c(C(C)(C)C)c1,-39,13,-1,11,1
O=C(COc1ccccc1)Nc1nc(-c2ccc(S(=O)(=O)N3CCOCC3)cc2)cs1,55*,7,2,20,-12
Cc1ccc(S(=O)(=O)CCC(=O)Nc2cccc(S(=O)(=O)N3CCCCCC3)c2)cc1,-4,5,3,4,-6
Cc1c(C(=O)N2CCCCC2)c(S(=O)(=O)N2c3ccccc3CC2C)c(C)n1C (stereo not drawn),-32,-1,-1,-1,-6
O=c1c2ccccc2nc(COc2ccccc2)n1/N=C/c1cn[nH]c1-c1ccccc1,55*,3,-1,9,-6
CCN1C(=O)N/C(=C/c2ccc(Sc3ccc(C)cc3)o2)C1=O,65*,5,-1,18,-14
CC(C)(C)c1ccc(OCCC(=O)OCC(=O)N2c3ccccc3NC(=O)C2(C)C)cc1,93*,3,0,9,-12
O=C(Nc1ccc(-c2ccccc2)cc1)c1ccc2c(c1)S(=O)(=O)c1ccccc1C2=O,15,0,0,9,-11
